Results taken from ChEMBL document CHEMBL1122592, “Synthesis and evaluation of radioiodinated terminal p-iodophenyl-substituted alpha- and beta-methyl-branched fatty acids” (1984).

Experiments:
Format in all cases: functional
Rattus norvegicus [1] = test: Heart uptake in percent injected dose/gram (range) was determined in female fischer rat after 1251-labelled compound complexed with bovine serum albumin was injected intravenously after 5 minutes
Summary of the method: (§1)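 Female Fischer 344 rats, 10–12 weeks old (170–200 g), fed and watered ad libitum. ¹²⁵I-labeled fatty acid in 0.5 mL absolute ethanol added dropwise to stirred 6% bovine serum albumin at 40 °C (final ethanol 10%), 0.22-μm filtered, given into a lateral tail vein under ether anesthesia. At set times: ether anesthesia, cervical fracture, organs excised, rinsed, blotted, weighed and gamma counted. Values are % injected dose/g, 3–4 rats per time point.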

Rattus norvegicus [2] = test: Heart uptake in percent injected dose/gram (range) was determined in female fischer rat after 1251-labelled compound complexed with bovine serum albumin was injected intravenously after 60 minutes; summary of the method: as §1
Rattus norvegicus [3] = test: Heart uptake in percent injected dose/gram (range) was determined in female fischer rat after 1251-labelled compound complexed with bovine serum albumin was injected intravenously after 4 hours; summary of the method: as §1
Rattus norvegicus [4] = test: Heart uptake in percent injected dose/gram (range) was determined in female fischer rat after 1251-labelled compound complexed with bovine serum albumin was injected intravenously after 30 minutes; summary of the method: as §1
Rattus norvegicus [5] = test: Kidneys uptake in percent injected dose/gram (range) was determined in female fischer rat after 1251-labelled compound complexed with bovine serum albumin was injected intravenously after 30 minutes; summary of the method: as §1
Rattus norvegicus [6] = test: Kidneys uptake in percent injected dose/gram (range) was determined in female fischer rat after 1251-labelled compound complexed with bovine serum albumin was injected intravenously after 4 hours; summary of the method: as §1
Rattus norvegicus [7] = test: Lungs uptake in percent injected dose/gram (range) was determined in female fischer rat after 1251-labelled compound complexed with bovine serum albumin was injected intravenously after 5 minutes; summary of the method: as §1
Rattus norvegicus [8] = test: Lungs uptake in percent injected dose/gram (range) was determined in female fischer rat after 1251-labelled compound complexed with bovine serum albumin was injected intravenously after 60 minutes; summary of the method: as §1
Rattus norvegicus [9] = test: Blood uptake in percent injected dose/gram (range) was determined in female fischer rat after 1251-labelled compound complexed with bovine serum albumin was injected intravenously after 30 minutes; summary of the method: as §1
Rattus norvegicus [10] = test: Blood uptake in percent injected dose/gram (range) was determined in female fischer rat after 1251-labelled compound complexed with bovine serum albumin was injected intravenously after 4 hours; summary of the method: as §1
Rattus norvegicus [11] = test: Lungs uptake in percent injected dose/gram (range) was determined in female fischer rat after 1251-labelled compound complexed with bovine serum albumin was injected intravenously after 4 hours; summary of the method: as §1
Rattus norvegicus [12] = test: Blood uptake in percent injected dose/gram (range) was determined in female fischer rat after 1251-labelled compound complexed with bovine serum albumin was injected intravenously after 5 minutes; summary of the method: as §1
Rattus norvegicus [13] = test: Blood uptake in percent injected dose/gram (range) was determined in female fischer rat after 1251-labelled compound complexed with bovine serum albumin was injected intravenously after 60 minutes; summary of the method: as §1
Rattus norvegicus [14] = test: Thyroid uptake in percent injected dose/gram (range) was determined in female fischer rat after 1251-labelled compound complexed with bovine serum albumin was injected intravenously after 30 minutes; summary of the method: as §1
Rattus norvegicus [15] = test: Thyroid uptake in percent injected dose/gram (range) was determined in female fischer rat after 1251-labelled compound complexed with bovine serum albumin was injected intravenously after 4 hours; summary of the method: as §1
Rattus norvegicus [16] = test: Thyroid uptake in percent injected dose/gram (range) was determined in female fischer rat after 1251-labelled compound complexed with bovine serum albumin was injected intravenously after 5 minutes; summary of the method: as §1
Rattus norvegicus [17] = test: Thyroid uptake in percent injected dose/gram (range) was determined in female fischer rat after 1251-labelled compound complexed with bovine serum albumin was injected intravenously after 60 min; summary of the method: as §1
Rattus norvegicus [18] = test: Kidneys uptake in percent injected dose/gram (range) was determined in female fischer rat after 1251-labelled compound complexed with bovine serum albumin was injected intravenously after 5 minutes; summary of the method: as §1
Rattus norvegicus [19] = test: Kidneys uptake in percent injected dose/gram (range) was determined in female fischer rat after 1251-labelled compound complexed with bovine serum albumin was injected intravenously after 60 minutes; summary of the method: as §1
Rattus norvegicus [20] = test: Liver uptake in percent injected dose/gram (range) was determined in female fischer rat after 1251-labelled compound complexed with bovine serum albumin was injected intravenously after 30 minutes; summary of the method: as §1
Rattus norvegicus [21] = test: Liver uptake in percent injected dose/gram (range) was determined in female fischer rat after 1251-labelled compound complexed with bovine serum albumin was injected intravenously after 4 hours; summary of the method: as §1
Rattus norvegicus [22] = test: Liver uptake in percent injected dose/gram (range) was determined in female fischer rat after 1251-labelled compound complexed with bovine serum albumin was injected intravenously after 5 minutes; summary of the method: as §1
Rattus norvegicus [23] = test: Liver uptake in percent injected dose/gram (range) was determined in female fischer rat after 1251-labelled compound complexed with bovine serum albumin was injected intravenously after 60 min; summary of the method: as §1
Rattus norvegicus [24] = test: Lungs uptake in percent injected dose/gram (range) was determined in female fischer rat after 1251-labelled compound complexed with bovine serum albumin was injected intravenously after 30 minutes; summary of the method: as §1
Rattus norvegicus [25] = test: Thyroid uptake in percent injected dose/gram (range) was determined in female fischer rat after 1251-labelled compound complexed with bovine serum albumin was injected intravenously after 60 minutes; summary of the method: as §1
Rattus norvegicus [26] = test: Heart uptake in percent injected dose/gram (range) was determined in female fischer rat after 1251-labelled compound complexed with bovine serum albumin was injected intravenously after 5 hours; summary of the method: as §1
Rattus norvegicus [27] = test: Lungs uptake in percent injected dose/gram (range) was determined in female fischer rat after 1251-labelled compound complexed with bovine serum albumin was injected intravenously after 5 hours; summary of the method: as §1
Rattus norvegicus [28] = test: Blood uptake in percent injected dose/gram (range) was determined in female fischer rat after 1251-labelled compound complexed with bovine serum albumin was injected intravenously after 5 hours; summary of the method: as §1
Rattus norvegicus [29] = test: Thyroid uptake in percent injected dose/gram (range) was determined in female fischer rat after 1251-labelled compound complexed with bovine serum albumin was injected intravenously after 5 hours; summary of the method: as §1
Rattus norvegicus [30] = test: Kidneys uptake in percent injected dose/gram (range) was determined in female fischer rat after 1251-labelled compound complexed with bovine serum albumin was injected intravenously after 5 hours; summary of the method: as §1
Rattus norvegicus [31] = test: Liver uptake in percent injected dose/gram (range) was determined in female fischer rat after 1251-labelled compound complexed with bovine serum albumin was injected intravenously after 5 hours; summary of the method: as §1

SMILES | Activity (Rattus norvegicus [1]) | Activity (Rattus norvegicus [2]) | Activity (Rattus norvegicus [3]) | Activity (Rattus norvegicus [4]) | Activity (Rattus norvegicus [5]) | Activity (Rattus norvegicus [6]) | Activity (Rattus norvegicus [7]) | Activity (Rattus norvegicus [8]) | Activity (Rattus norvegicus [9]) | Activity (Rattus norvegicus [12]) | Activity (Rattus norvegicus [13]) | Activity (Rattus norvegicus [14]) | Activity (Rattus norvegicus [16]) | Activity (Rattus norvegicus [18]) | Activity (Rattus norvegicus [19]) | Activity (Rattus norvegicus [20]) | Activity (Rattus norvegicus [22]) | Activity (Rattus norvegicus [23]) | Activity (Rattus norvegicus [24]) | Activity (Rattus norvegicus [25]) | also measured
CC(CCCCCCCCCCCCc1ccc(I)cc1)CC(=O)O (racemic) [IODOFILTIC ACID] | 4.62% | 4.26% | 2.27% | 3.63% | 1.71% | 1.49% | 1.45% | 1.21% | 1.6% | 0.71% | 1.7% | 9.26% | 6.78% | 1.08% | 2.14% | 3.66% | 8.32% | 1.92% | 1.15% |  | Activity (Rattus norvegicus [10]): 1.13%; Activity (Rattus norvegicus [11]): 0.91%; Activity (Rattus norvegicus [15]): 9.69%; Activity (Rattus norvegicus [17]): 10.66%; Activity (Rattus norvegicus [21]): 0.95%
O=C(O)CCCCCCCCCCCCCc1ccc(I)cc1 | 2.72% | 1.78% |  |  |  |  | 1.55% | 1.39% |  | 1.58% | 1.48% |  | 1.64% | 1.64% | 1.94% |  | 4.82% | 2.04% |  | 2.56% | 
O=C(O)CCCCCCCCCCCCCCc1ccc(I)cc1 [IOCANLIDIC ACID] | 2.98% | 2.34% | 0.93% | 2.67% | 1.08% | 0.88% | 1.26% | 1.29% | 1.5% | 0.91% | 1.32% | 10.28% | 7.08% | 0.84% | 1.05% | 5.31% | 6.69% | 3.76% | 1.36% | 7.37% | Activity (Rattus norvegicus [10]): 0.7%; Activity (Rattus norvegicus [11]): 0.97%; Activity (Rattus norvegicus [15]): 8.54%; Activity (Rattus norvegicus [21]): 1.72%
CC(CCCCCCCCCCCCc1ccc(I)cc1)C(=O)O (racemic) | 1.71% | 1.52% |  | 1.58% | 1.95% |  | 1.13% | 1.13% | 1.83% | 1.8% | 1.64% | 5.3% | 7.56% | 1.68% | 1.85% | 3.85% | 7.61% | 2.94% | 1.03% | 11.5% | Activity (Rattus norvegicus [26]): 0.59%; Activity (Rattus norvegicus [27]): 0.77%; Activity (Rattus norvegicus [28]): 1.07%; Activity (Rattus norvegicus [29]): 13.95%; Activity (Rattus norvegicus [30]): 1.36%; Activity (Rattus norvegicus [31]): 1.52%
